Experimental data of several laboratories.
Compare with care: the assays were run in different laboratories.
Target: SRSF protein kinase 3 (SRPK3, Homo sapiens, UniProt Q9UPE1)

SMILES	observed	mode	technique	tested at	endpoint	value
Cc1ccc(NC(=O)c2ccnc(C(F)(F)F)c2)cc1-c1cc(OCCO)nc(N2CCOCC2)c1	binding			1 µM	remaining binding	93%
CCCCC(=O)Nc1ccc(-c2ccc3ncn(CCC)c(=O)c3c2)cn1	binding		competition with immobilised ligand	0.5 µM	remaining binding	92%
CC(C)S(=O)(=O)c1ccc2nccc(Nc3ccc4sc(C5CCCC5)nc4c3)c2c1	enzyme activity	inhibitor		1 µM	activity vs control	110%
CN1CCN(C(=O)c2ccc(NC(=O)Nc3ccc(N(C)c4ccnc(Nc5ccc(CS(C)(=O)=O)cc5)n4)cc3)cc2)CC1	binding			1 µM	remaining binding	7.7%
CC#CC(=O)N1CCC[C@H]1c1nc(-c2ccc(C(=O)Nc3ccccn3)cc2)c2c(N)nccn12	enzyme activity	inhibitor		1 µM	inhibition	0%
C#Cc1cnc(Nc2ccnc(CO)c2)nc1Nc1ccccc1S(C)(=O)=NC#N (centres unmarked)	cell-free assay			1 µM	remaining signal	47%
C=CC(=O)N1CCC[C@@H](n2nc(-c3ccc(Oc4ccccc4)cc3)c3c(N)ncnc32)C1	enzyme activity	inhibitor		1 µM	inhibition	16%
N#Cc1ccc(NC(=O)Nc2ccccc2)cc1	cell-free assay		competition with immobilised ligand	25 µM	inhibition	90.3%
